Reference: ChEMBL document CHEMBL4354849, “[1,2,5]Oxadiazolo[3,4-b]pyrazine-5,6-diamine Derivatives as Mitochondrial Uncouplers for the Potential Treatment of Nonalcoholic Steatohepatitis” (J Med Chem, 2020)
The source made the active and inactive calls. No cut-off for these calls is given here.

What was measured:
[1] = Induction of mitochondrial uncoupling in rat L6 cells assessed as oxygen consumption rate measured over 90 mins by oxygen consumption rate by seahorse assay; assay type: mitochondria, Mitochondria
L6 = assay: Induction of mitochondrial uncoupling in rat L6 cells assessed as oxygen consumption rate up to 50 uM measured over 90 mins by oxygen consumption rate by seahorse assay relative to <= 50 uM BAM15; settings: Mitochondria
Procedure, shortened: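 L6 rat myoblasts were seeded at 3.5 × 10⁴ cells/well and left to adhere overnight. Medium was switched to unbuffered DMEM with pyruvate and glutamine, pH 7.4, and cells were equilibrated 1 h at 37°C without CO₂. One concentration per well, 2 wells per condition, OCR followed over 90 min. The first three post-injection readings were averaged to build the dose curve. AUC above baseline was expressed relative to BAM15 run on each plate; EC50 came from a Hill fit with the bottom fixed at 100% baseline.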

Mus musculus [2] = assay: Improvement in liver fibrosis in Stelic C57BL/6 mouse model of streptozotocin-induced NASH assessed as NAS score at 10 mg/kg/day, po for 21 days (reference value: 4.6 +/- 0.7); assay type: functional
Mus musculus [3] = assay: Effect on body weight in Stelic C57BL/6 mouse model of streptozotocin-induced NASH at 10 mg/kg/day, po for 21 days; assay type: ADME, organism-based; settings: in vivo, 504 h
Mus musculus [4] = assay: Improvement in liver fibrosis in Stelic C57BL/6 mouse model of streptozotocin-induced NASH assessed as effect on liver Cd146 mRNA expression at 10 mg/kg/day, po for 21 days; assay type: functional, organism-based
Mus musculus [5] = assay: Improvement in liver fibrosis in Stelic C57BL/6 mouse model of streptozotocin-induced NASH assessed as liver fibrosis score at 10 mg/kg/day, po for 21 days by Picrosirius ed staining based assay (reference value: 0.91 +/- 0.25); assay type: functional
Mus musculus [6] = assay: Improvement in liver fibrosis in Stelic C57BL/6 mouse model of streptozotocin-induced NASH assessed as increase in plasma cholesterol at 10 mg/kg/day, po for 21 days; assay type: functional, organism-based
Mus musculus [7] = assay: Induction of hyperglycemia in Stelic C57BL/6 mouse model of streptozotocin-induced NASH at 10 mg/kg/day, po for 21 days; assay type: organism-based; settings: in vivo, 504 h
Mus musculus [8] = assay: Improvement in liver fibrosis in Stelic C57BL/6 mouse model of streptozotocin-induced NASH assessed as effect on plasma AST level at 10 mg/kg/day, po for 21 days; assay type: functional, organism-based
Mus musculus [9] = assay: Effect on food intake in Stelic C57BL/6 mouse model of streptozotocin-induced NASH assessed as reduction in food intake at 10 mg/kg/day, po for 21 days; assay type: ADME, organism-based; set-up: scale not given: the % may be the effect or the level left; settings: in vivo, 504 h
Mus musculus [10] = assay: Effect on liver weight in Stelic C57BL/6 mouse model of streptozotocin-induced NASH at 10 mg/kg/day, po for 21 days; assay type: ADME, organism-based; settings: in vivo, 504 h
Mus musculus [11] = assay: Improvement in liver fibrosis in Stelic C57BL/6 mouse model of streptozotocin-induced NASH assessed as reduction in plasma triglyceride at 10 mg/kg/day, po for 21 days; assay type: functional, organism-based
Mus musculus [12] = assay: Improvement in liver fibrosis in Stelic C57BL/6 mouse model of streptozotocin-induced NASH assessed as effect on liver Gfap mRNA expression at 10 mg/kg/day, po for 21 days; assay type: functional, organism-based
Mus musculus [13] = assay: Effect on ballooning in Stelic C57BL/6 mouse model of streptozotocin-induced NASH at 10 mg/kg/day, po for 21 days; assay type: ADME, organism-based; settings: in vivo, 504 h

SMILES | EC50 [1] | Activity (L6) | other results
COc1cccc(Nc2nc3nonc3nc2Nc2ccccc2F)c1 | 830 nM |  | 
FC(F)(F)c1cccc(Nc2nc3nonc3nc2Nc2cccc(C(F)(F)F)c2)c1 | 700 nM | 28% | 
FC(F)(F)Oc1ccc(Nc2nc3nonc3nc2Nc2ccc(OC(F)(F)F)c(Br)c2)cc1Br | 2200 nM |  | 
FC(F)(F)Oc1cccc(Nc2nc3nonc3nc2Nc2cccc(OC(F)(F)F)c2)c1 | 1100 nM | 53% | 
Fc1ccccc1Nc1nc2nonc2nc1NC1CCCCC1 | 13400 nM |  | 
Fc1ccc(C(F)(F)F)cc1Nc1nc2nonc2nc1Nc1cc(C(F)(F)F)ccc1F | < 1000 nM |  | 
COc1cccc(Nc2nc3nonc3nc2Nc2cccc(OC)c2)c1 | > 100000 nM | 43% | 
Fc1ccccc1Nc1nc2nonc2nc1Nc1ccccc1C(F)(F)F | 1400 nM | 57% | 
Fc1ccccc1Nc1nc2nonc2nc1Nc1ccc(OC(F)(F)F)cc1 | 1300 nM |  | 
CCOc1cccc(Nc2nc3nonc3nc2Nc2ccccc2F)c1 | 2200 nM | 28% | 
Fc1ccccc1Nc1nc2nonc2nc1NCCC(F)(F)F | > 100000 nM |  | 
Fc1ccccc1Nc1nc2nonc2nc1Nc1ccccc1OC(F)(F)F | 1700 nM | 67% | 
Fc1ccc(Nc2nc3nonc3nc2Nc2ccccc2F)cc1 | 2300 nM | 65% | 
Cc1ccc(Nc2nc3nonc3nc2Nc2ccc(C)c(C)c2)cc1C | > 100000 nM |  | 
O=C(Nc1ccc(Nc2nc3nonc3nc2Nc2ccccc2F)cc1)C(F)(F)F | 4100 nM |  | 
Oc1ccc(F)c(Nc2nc3nonc3nc2Nc2ccccc2F)c1 | 30000 nM | 45% | 
FC(F)(F)c1cc(Nc2nc3nonc3nc2Nc2cc(C(F)(F)F)cc(C(F)(F)F)c2)cc(C(F)(F)F)c1 | 6100 nM |  | 
Fc1ccc(Nc2nc3nonc3nc2Nc2ccccc2F)c(F)c1 | 300 nM | 22% | 
CCOc1ccc(Nc2nc3nonc3nc2Nc2ccccc2F)cc1 | 3800 nM |  | 
Cc1ccc(Nc2nc3nonc3nc2Nc2ccc(C)cc2)cc1 | > 20000 nM | 59% | 
Fc1cc(F)c(Nc2nc3nonc3nc2Nc2c(F)cc(F)cc2F)c(F)c1 | 1100 nM |  | 
FC(F)(F)Oc1ccc(Nc2nc3nonc3nc2Nc2ccc(OC(F)(F)F)cc2)cc1 | < 5000 nM | 14% | 
Fc1ccccc1Nc1nc2nonc2nc1Nc1cccc(C(F)(F)F)c1 | < 1000 nM |  | 
Fc1ccccc1Nc1nc2nonc2nc1Nc1cccc(F)c1F | 500 nM | 15% | 

SMILES | EC50 [1] | Activity (L6) | other results
Fc1ccccc1Nc1nc2nonc2nc1Nc1ccccn1 | 9000 nM | 20% | 
FC(F)(F)c1ccccc1Nc1nc2nonc2nc1Nc1ccccc1C(F)(F)F | 1000 nM | 39% | 
Cc1ccccc1Nc1nc2nonc2nc1Nc1ccccc1F | 1100 nM | 58% | 
CCc1ccc(Nc2nc3nonc3nc2Nc2ccc(CC)cc2)cc1 | 3900 nM |  | 
C1CCC(Nc2nc3nonc3nc2NC2CCCC2)C1 | 45000 nM | 20% | 
Fc1cc(C(F)(F)F)ccc1Nc1nc2nonc2nc1Nc1ccc(C(F)(F)F)cc1F | < 1000 nM |  | 
Fc1ccccc1Nc1nc2nonc2nc1Nc1ccc(C(F)(F)F)cc1 | 270 nM |  | 
Cc1cccc(Nc2nc3nonc3nc2Nc2ccccc2F)c1 | 1500 nM |  | 
Fc1cc(F)cc(Nc2nc3nonc3nc2Nc2cc(F)cc(F)c2)c1 | < 1000 nM |  | 
Fc1cc(I)ccc1Nc1nc2nonc2nc1Nc1ccc(I)cc1F | 8800 nM |  | 
CCCc1nc2c(C)cc(-c3nc4ccccc4n3C)cc2n1Cc1ccc(-c2ccccc2C(=O)O)cc1 [TELMISARTAN] |  |  | Activity (Mus musculus [2]): 2.9; Activity (Mus musculus [3]): Toxic; Activity (Mus musculus [4]): inactive; Activity (Mus musculus [5]): 0.6; Activity (Mus musculus [6]): Active; Activity (Mus musculus [7]): Toxic; Activity (Mus musculus [8]): inactive; Activity (Mus musculus [9]): 23%; Activity (Mus musculus [10]): Toxic; Activity (Mus musculus [11]): Active; Activity (Mus musculus [12]): inactive; Activity (Mus musculus [13]): Non-Toxic
Fc1ccccc1Nc1nc2nonc2nc1Nc1ccccc1 | 2200 nM | 65% | 
COc1ccc(Nc2nc3nonc3nc2Nc2ccc(OC)cc2)cc1 | > 100000 nM | 14% | 
Fc1ccccc1Nc1nc2nonc2nc1Nc1cccc(OC(F)(F)F)c1 | 600 nM | 8% | 
CCOc1cccc(Nc2nc3nonc3nc2Nc2cccc(OCC)c2)c1 | 10100 nM | 45% | 
CCOc1ccccc1Nc1nc2nonc2nc1Nc1ccccc1F | 5600 nM | 15% | 
Cc1cccc(Nc2nc3nonc3nc2Nc2cccc(C)c2)c1 | 2100 nM | 22% | 
Fc1cc(Br)ccc1Nc1nc2nonc2nc1Nc1ccc(Br)cc1F | < 3000 nM |  | 
Fc1ccccc1Nc1nc2nonc2nc1Nc1cc(C(F)(F)F)cc(C(F)(F)F)c1 | < 370 nM |  | 
COc1ccc(Nc2nc3nonc3nc2Nc2ccccc2F)cc1 | 1600 nM | 52% | 
Fc1cc(Nc2nc3nonc3nc2Nc2ccc(C(F)(F)F)c(F)c2)ccc1C(F)(F)F | 1700 nM |  | 
Fc1ccccc1Nc1nc2nonc2nc1Nc1cccc(C(F)(F)F)c1F | < 370 nM |  | 
Cc1ccc(Nc2nc3nonc3nc2Nc2ccccc2F)cc1 | 2100 nM |  | 
Cc1ccccc1Nc1nc2nonc2nc1Nc1ccccc1C | 2300 nM |  | 
